Shown are actives, neighbours in structure and some others; about 1.6% of the full set was active somewhere.
SR-BI DiI inh: blocks mouse SR-BI lipid uptake from DiI-HDL; hit rate 0.96% among 320,000; AID 488896; ldlA[mSR-BI] CHO cells, DiI-HDL uptake fluorescence, 3 h; inhibition, % at 12.5 µM;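 active = mean replicate inhibition of at least 70% and a set share of replicates each scoring 70 or more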;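 note: 0% = median of neutral control wells and 100% = median of positive control wells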
NOD2-RIPK2 inh: NOD2-RIPK2 protein interaction inhibition. O43353. CHO BLA complementation NOD2-RIPK2, CCF4 ratio. inhibition, % at 4.98 µM. hit rate 0.38% among 360,000. AID 624267; in the data active = inhibition above about 21%;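 note: 0% = vehicle only and 100% = reference blocker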
Target sequence (O43353 whole entry, looked up): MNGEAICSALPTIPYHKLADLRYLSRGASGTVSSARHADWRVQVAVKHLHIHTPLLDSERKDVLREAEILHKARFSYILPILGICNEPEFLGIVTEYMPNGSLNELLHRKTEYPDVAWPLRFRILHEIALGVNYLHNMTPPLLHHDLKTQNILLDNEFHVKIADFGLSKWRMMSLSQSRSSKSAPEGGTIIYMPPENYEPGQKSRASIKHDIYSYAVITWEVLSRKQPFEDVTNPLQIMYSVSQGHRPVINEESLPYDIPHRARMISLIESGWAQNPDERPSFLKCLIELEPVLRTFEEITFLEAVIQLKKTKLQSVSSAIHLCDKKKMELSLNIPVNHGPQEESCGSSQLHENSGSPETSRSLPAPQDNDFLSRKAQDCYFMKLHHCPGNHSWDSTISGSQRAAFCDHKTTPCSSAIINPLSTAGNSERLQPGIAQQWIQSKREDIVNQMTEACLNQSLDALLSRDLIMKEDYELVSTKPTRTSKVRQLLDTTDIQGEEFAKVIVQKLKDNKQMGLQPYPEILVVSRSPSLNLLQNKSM
SR-BI DiI-HDL act: activators of SR-BI mediated HDL lipid uptake; AID 504775; CHO ldlA[mSR-BI] cells, DiI-HDL uptake fluorescence, 3 h; 100 = double the neutral-control signal; hit rate 0.096% among 320,000; activation, % at 12.5 µM;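 active = mean replicate activation of at least 60% and every replicate at or above 60%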;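 note: 0% = median plate neutral-control signal and 100% = twice that signal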
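System: LDL receptor-deficient CHO ldlA cells overexpressing murine SR-BI | Timing: 3 h uptake period with compound, 37 °C | Medium: HEPES-buffered (25 mM, pH 7.4) F12 plus 0.5% BSA | Dosing: Single-point compound dose | Signal: Bottom-read fluorescence, 550/595 nm | Read-out: Retained DiI signal reflecting DiI-HDL uptake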
TLR4-MyD88 BLA: blocks binding of human TLR4 to MyD88; O00206+Q99836; HeLa CL3-4 TLR4/MyD88 BLA complementation, FRET ratio; inhibition, % at 8.4 µM; hit rate 0.18% among 200,000; AID 861; in the data active = inhibition above about 25%;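 note: 0% = vehicle and 100% = reference inhibitor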
Hep lipid drop: hepatic lipid droplet formation modulation. AID 1656. hit rate 0.4% among 240,000. inhibition, % at 6.5 µM. AML12 mouse hepatocytes, oleate lipid droplets, BODIPY imaging;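 active = lipid droplet intensity inhibited by at least 50%, with more than 500 cells counted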
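Assay system: AML12 hepatocytes (mouse); Probe or stimulus: oleic acid at 100 µM to induce lipid droplet formation; Dosing: compound at 6.5 µM only; Schedule: compound with oleate, overnight; Detection: fluorescence imaging, 20x objective, two fields per well; Measure: % inhibition of lipid droplet signal.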
TLR9-MyD88 block: blocks human TLR9 binding to MyD88. Q9NR96+Q99836. inhibition, % at 4.98 µM. hit rate 0.21% among 340,000. CHO BLA complementation TLR9-MyD88, CCF4 FRET ratio;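 active = inhibition above the mean over all tested compounds plus 3 SD, cut at about 21% in these data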;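 note: 0% = DMSO only wells and 100% = clavulanate BLA inhibitor control wells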
NOD2-RIPK2 conf: confirmation of human NOD2-RIPK2 interaction inhibitors; shares compounds with NOD2-RIPK2 inh; CHO cells, NOD2-RIPK2 BLA complementation, CCF4 FRET; inhibition, % at 4.98 µM; hit rate 70% among 1,200; AID 624370;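 active = mean inhibition across replicates above a set limit taken from the earlier primary screen, cut at about 21% in these data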;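 note: 0% = DMSO-only wells and the high end = clavulanate BLA-blocked wells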
BLA counter: counter-screen for NOD2-RIPK2 interaction inhibitors: BLA reporter | shares compounds with NOD2-RIPK2 inh | CHO BLA reporter, CCF4 FRET ratio, counterscreen | inhibition, % at 4.98 µM | hit rate 57% among 1,200 | AID 624371;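 active = mean inhibition above the low-control mean inhibition plus three low-control SD, cut at about 11% in these data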;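 note: 0% = DMSO only wells and 100% = clavulanate high control wells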
* hit, by the source's call; x = no result shown.

SMILES	SR-BI DiI inh	NOD2-RIPK2 inh	SR-BI DiI-HDL act	TLR4-MyD88 BLA	Hep lipid drop	TLR9-MyD88 block	NOD2-RIPK2 conf	BLA counter
CC(=O)c1cccc(Nc2c3c(nc4ccccc24)CCC3)c1	15	12	-15	x	-91	6	x	x
CCn1c(NCc2cc(Cl)ccc2O)nc2ccccc21	x	46*	x	x	5	-5	-1	-1
COCCN(CCOC)Cc1c(O)ccc2c1O/C(=C\c1ccco1)C2=O	6	23*	-6	x	x	12	43*	46*
COc1cccc(CC(=O)Nc2ccc(S(=O)(=O)Nc3nccs3)cc2)c1	-5	-3	5	x	x	7	x	x
Cc1ccc(F)cc1NC(=S)NCCc1ccccc1	53	4	-53	-7	0	-1	x	x
O=C(/C=C/c1ccccc1[N+](=O)[O-])OCC(=O)N1CCN(c2ccccc2)CC1	x	10	x	x	x	-3	x	x
O=C(Nc1cccc(S(=O)(=O)NC2=NCCC2)c1)c1cc(Cl)ccc1[N+](=O)[O-]	-18	5	18	x	x	4	x	x
COC(=O)C12OCC34C(CC5C(C)=C(O)C(=O)CC5(C)C3C(O)C1O)OC(=O)C(OC(=O)C=C(C)C)C24 (stereo unspecified)	-6	28*	6	x	x	-10	25*	-5
COc1ccc(-c2csc(-c3cc4ccccc4oc3=N)n2)cc1	-28	31*	28	12	-2	19	16	23*
CCCN1C(=O)S/C(=C\c2ccc(N3CCOCC3)cc2C)C1=O	x	x	x	-10	x	x	x	x
CC(C)C(=O)N1CCN(c2ccc(NC(=O)c3ccc([N+](=O)[O-])o3)cc2Cl)CC1	63	26*	-63	17	-23	6	23*	8
CCOC(=O)N1CCN(C(=O)C2CCN(C(=O)c3ccccc3C)CC2)CC1	43	22*	-43	x	x	14	71*	18*
CCOc1ccc(S(=O)(=O)N2CCOCC2)c2ccccc12	10	2	-10	x	-12	-1	x	x
O=C(Nc1cnccn1)c1csc2ccccc12	-7	33*	7	-3	-7	-1	-4	-3
CC1=C(C)CS(=O)N(S(=O)(=O)c2ccc(Cl)cc2)C1 (stereo unspecified)	x	37*	x	0	x	9	29*	3
COc1cc(/C=C/c2ccc(O)cc2)cc(OC)c1	9	-5	-9	x	-23	-4	x	x
Cc1ccc(C2Nc3ccccc3C(=O)N2Cc2ccco2)cc1 (stereo unspecified)	10	7	-10	9	x	9	x	x
COc1ccc(-c2nnc(SCc3ccccc3F)o2)cc1OC	11	11	-11	-1	x	4	x	x
CCCCCCn1c(N2CCN(c3cccc(Cl)c3)CC2)nc2c1c(=O)[nH]c(=O)n2C	-4	-6	4	5	x	-1	x	x
Cc1ccc(N=Cc2c(O)[nH]c3ccccc23)c([N+](=O)[O-])c1	33	-2	-33	-14	32	-3	x	x
CC(NC(=O)CN(c1cccc(C(F)(F)F)c1)S(=O)(=O)c1ccc(Cl)c([N+](=O)[O-])c1)c1ccccc1 (stereo unspecified)	16	39*	-16	-4	16	8	35*	-1
O=C(c1ccc(Cl)cc1)c1c[nH]c(C(=O)NNc2cccc(Cl)n2)c1	27	23*	-27	8	6	5	1	2
C[C@H]1COC(=O)[C@@H](Cc2ccc(F)cc2)C/C=C\C[C@@H](CC(=O)NCCO)C(=O)N1	-18	7	18	x	x	-5	x	x
NC(=O)c1ccc2c(=O)c(O)c(-c3cc(Cl)c(N)c(Cl)c3)[nH]c2c1	-39	38*	39	x	x	14	30*	29*
CCOC(=O)c1c(C)[nH]c(C2=NNC(=Nc3ccc(OCC)cc3)SC2)c1C	24	35*	-24	-6	-3	5	-1	-6
CC1CCc2c(sc(NC(=O)/C=C/c3cccs3)c2C(=O)O)C1 (stereo unspecified)	7	-4	-7	x	-2	-12	x	x

From PubChem
